Compound activity: PubChem BioAssay, several laboratories
CAL PDZ FP-1 = CAL PDZ (human) peptide binding inhibition | purified CAL PDZ, TMR-peptide fluorescence polarization, 1 h | hit rate 0.92% among 300,000 | Q9HD26 | inhibition, % at 24.9 µM;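 active = mean inhibition of at least 30% with at least half of replicates also reaching 30%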;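 also: 0% = DMSO neutral control and 100% = excess unlabeled competitor peptide PRC23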
Keap1 Nrf2 FP = inhibitors of human Keap1-Nrf2 protein-protein interaction | Q14145 | Keap1 Kelch-Nrf2 peptide fluorescence polarization, 1536-well | inhibition, % at 9.4 µM | hit rate 0.15% among 340,000 | AID 504523; in the data active = inhibition above about 12%;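 also: human Keap1 Kelch domain with fluorescein labeled Nrf2 9mer peptide probe; 0% = neutral control wells and 100% = peptide positive control; higher means more block of Keap1 binding to Nrf2 peptide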
Target sequence (Q14145 whole entry, looked up, the tested form may be a part): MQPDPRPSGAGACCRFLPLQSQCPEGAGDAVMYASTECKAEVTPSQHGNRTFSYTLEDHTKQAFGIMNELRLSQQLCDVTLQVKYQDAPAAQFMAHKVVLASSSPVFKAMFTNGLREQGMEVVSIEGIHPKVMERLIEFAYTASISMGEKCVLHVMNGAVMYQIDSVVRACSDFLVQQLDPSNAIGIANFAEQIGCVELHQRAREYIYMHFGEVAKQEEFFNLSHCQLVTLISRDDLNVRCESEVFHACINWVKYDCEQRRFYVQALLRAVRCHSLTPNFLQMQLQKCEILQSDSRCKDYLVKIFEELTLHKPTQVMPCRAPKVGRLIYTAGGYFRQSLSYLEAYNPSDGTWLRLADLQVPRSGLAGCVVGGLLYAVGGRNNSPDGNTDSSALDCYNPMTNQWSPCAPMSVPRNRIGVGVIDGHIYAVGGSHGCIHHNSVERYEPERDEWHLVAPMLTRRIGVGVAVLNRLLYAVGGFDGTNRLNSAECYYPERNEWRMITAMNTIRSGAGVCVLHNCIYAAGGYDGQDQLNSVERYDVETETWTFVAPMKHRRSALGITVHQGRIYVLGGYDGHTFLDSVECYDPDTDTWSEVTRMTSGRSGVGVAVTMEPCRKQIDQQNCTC
RTF Ca sens act = cardiac RTF calcium sensitization; IANBD-labeled TnC RTF fluorescence at EC20 calcium; 0% EC20 calcium, 100% full calcium; activation, % at 7.2 µM; hit rate 0.24% among 340,000;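 active = activation above the mean over all tested compounds plus 3 SD, cut at about 30% in these data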;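 also: rise in fluorescence read as greater calcium sensitivity of cardiac thin filaments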
RTF Ca sens inh = cardiac RTF calcium desensitization. P19429+P45379. IANBD-labeled cardiac RTF, Ca2+ fluorescence. inhibition, % at 7.15 µM. hit rate 0.12% among 340,000;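 active = inhibition above the mean inhibition of all tested compounds plus 3 SD, cut at about 17% in these data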;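 also: assay run at fixed EC70 calcium of 1.6 mM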
CAL PDZ FP-2 = human CAL PDZ-peptide interaction inhibition | Q9HD26 | purified CAL PDZ, TMR-peptide fluorescence polarization, 1 h | inhibition, % at 20 µM | hit rate 0.02% among 330,000;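 active = highest replicate inhibition of at least 40%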;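 also: plate controls were DMSO neutral control wells for no effect and unlabeled competitor peptide control wells for full effect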
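Material: tagged CAL PDZ protein CerCALP, purified; buffer or medium: sodium phosphate/NaCl buffer pH 7.4 with TCEP, IgG, Thesit; also added: fluorescent TMR peptide probe; schedule: 1 h incubation at room temperature before polarization reading; technique: fluorescence polarization from S- and P-plane intensities, G-factor corrected; control set: unlabelled peptide and DMSO controls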
C-LANA FP = inhibitors of KSHV LANA C-terminal domain DNA binding. inhibition, % at 9 µM. AID 504423. hit rate 0.078% among 340,000. MBP-C-LANA/FAM-LBS DNA binding, fluorescence polarization;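 active = highest replicate inhibition at or above 60% at 9 µM, even if other replicates fall short; inactive = all replicates below 60% inhibition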;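 also: 0% = neutral control wells and 100% = 4 µM acridine orange control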
RTF inh confirm = cardiac RTF calcium sensitivity inhibition, confirmation; shares compounds with RTF Ca sens inh; reconstituted cardiac thin filaments, calcium sensitivity fluorescence; inhibition, % at 7.15 µM; hit rate 8% among 360; AID 504635; in the data active = inhibition above about 18%
An asterisk follows results filed as active; . = no result given; ! = repeats disagree. Shown are actives, neighbours in structure and some others; about 1.3% of the full set was active somewhere.

SMILES	CAL PDZ FP-1	Keap1 Nrf2 FP	RTF Ca sens act	RTF Ca sens inh	CAL PDZ FP-2	C-LANA FP	RTF inh confirm
O=C(O)c1ccc2c(c1)[C@@H]1C=CC[C@@H]1[C@H](c1ccccn1)N2	2	6	-37	86*	0	98*	22*
CCN(CC(=O)Nc1c(F)cccc1F)C(=O)/C=C/c1ccc2ccccc2n1	-2	3	-11	20*	0	2	2
C#CCOCCOCCOCCNc1nc(N2CCN(C(=O)[C@H](CCC(=O)O)n3cc([C@@H](N)[C@H](C)CC)nn3)CC2)nc(N2CCN(C(=O)[C@H](CCC(=O)O)n3cc([C@@H](N)CCSC)nn3)CC2)n1	-1	-2	-5	2	0	0	.
CN(C)CCCN1C(=O)C2CCc3[nH]c4ccccc4c3C2C1=O (centres undefined)	0	0	6	19*	0	4	-4
COc1ccccc1/C=N\NC(=O)c1c(C)nc2ccc(Cl)cn12	1	-5	0	-11	-1	2	.
Cc1ccc2nc(NC(=O)COC(=O)CSc3nc(C)cc(C)n3)sc2c1	-5	-1	-2	19*	.	-3	-5
OC(CN1c2ccccc2Sc2ccccc21)Cn1nnc2ccccc21 (centres undefined)	-1	-1	-1	21*	-1	1	-8
COc1ccc(CC(=O)NCCc2ccc(Cl)cc2Cl)cc1	.	-3	1	22*	-1	0	-1
Nc1cccc2c(O)cccc12	-1	-5	-1	-2	1	0	.
CSc1nc(-c2ccccc2)cc(C)c1C#N	1	1	9	18*	-3	0	-10
O=S(=O)(O)c1cc(O)c2ccc(Nc3ccccc3)cc2c1	.	3	-13	33*	0	92*	10
Cc1ccc(OCCNC(=O)c2cc(C3CC3)nc3c2cnn3C(C)C)cc1	2	-1	-3	-2	-1	-1	.
Cc1cccc2c(C(=O)O)c3cccc(C)c3nc12	3	-5	3	3	1	2	.
CC(=O)NC(Cc1ccc(F)c(F)c1)C(=O)NC1CCN(S(=O)(=O)c2ccc(C)cc2)CC1 (centres undefined)	-3	3	20	-4	-2	3	.
CCOC(=O)C1=C(C)N(Cc2ccc(C(=O)O)cc2)C(=O)NC1c1ccc([N+](=O)[O-])cc1 (centres undefined)	3	-5	6	18*	2	1	-2
CCOC(=O)C1CCN(C(=O)CCS(=O)(=O)c2ccc3c(c2)CCN3C(C)=O)CC1	-4	-5	-5	-8	-1	0	.
CCCOc1ccccc1C1NC(=O)NC(C)=C1C(=O)OCCOC (centres undefined)	-1	-3	7	19*	-1	0	-1
COCCNc1oc(/C=C/c2ccccc2OC)nc1S(=O)(=O)c1ccccc1	1	-3	0	18*	-1	-1	8
O=C(N/N=C/c1cccc(F)c1)c1cc(-c2ccco2)nc2ccccc12	0	-6	-15	17*	-2	-3	0
Cc1cc(C)c2sc(C)[n+](CCCS(=O)(=O)[O-])c2c1	10	1	0	-18	-1	-1	.
CCOC(=O)/C(=C/c1ccc(OC(=O)c2ccncc2)cc1)C(C)=O	.	0	-2	-6	-1	-2	.
O=C(N/N=C/c1cn(Cc2cccc(F)c2)c2ccccc12)c1cc(O)cc(O)c1	0	0	-15	21*	-3	19	6
COc1cc(OC)cc(C(=O)NC(C(=O)NNC(=O)CN(C)S(=O)(=O)c2ccc(C)cc2)C(C)C)c1 (centres undefined)	1	3	-3	-14	-1	3	.
c1ccc(-c2noc(C34CC5CC(CC(C5)C3)C4)n2)nc1	-3	2	2	18*	-2	0	-5
CCOC(=O)CNC(=O)c1c(C)nn(-c2ccccc2)c1Cl	4	-1	-1	18*	-4	2	-2
SMILES	CAL PDZ FP-1	Keap1 Nrf2 FP	RTF Ca sens act	RTF Ca sens inh	CAL PDZ FP-2	C-LANA FP	RTF inh confirm
CCc1cccc(CC)c1NC(=O)COC(=O)CCc1cc(OC)c(OC)c(OC)c1	2	-5	2	19*	2	0	2
CC1CCCCN1C(=O)Cn1cnc2cc([N+](=O)[O-])ccc2c1=O (centres undefined)	5	6	-2	18*	0	-1	-5
Cc1cccc(N2CCN(S(=O)(=O)c3ccc(Cl)nc3)CC2C)c1 (centres undefined)	.	3	-1	2	-1	1	.
CCOC(=O)C1CCCN(C(=O)c2ccc(Cn3c(=S)[nH]c4cc(C(=O)OC)ccc4c3=O)cc2)C1 (centres undefined)	4	3	-4	-11	0	1	.
CCCCn1c(N)c(N(CCOC)C(=O)CN2C(=O)NC3(CC(C)CC(C)(C)C3)C2=O)c(=O)[nH]c1=O (centres undefined)	-3	-2	1	-8	-1	-2	.
COc1ccc(/C=N/NC(=O)CN(C)C(=O)OCc2ccccc2)cc1OC	10	3	-3	-6	-4	-1	.
O=C(CSc1nc(-c2ccccc2)nc2c1Cc1ccccc1O2)Nc1ccc(C(=O)O)cc1	-1	-4	-15	20*	-8	1	2
Cc1cc(Br)cc(Cl)c1OC(=O)c1cnccn1	-1	-1	-1	-36	-4	1	.
O=C1/C(=C/c2cccnc2)SC(=S)N1Cc1ccco1	0	0	-7	1	-1	3	.
CCC(C)C(NC(=O)C1CCC(C)CC1)C(=O)NC(CCSC)C(=O)OC (centres undefined)	-2	2	1	18*	-1	2	-6
COCCOC(=O)/C(=C/c1ccc(OC(=O)c2ccccc2)cc1)C(C)=O	-3	-10	16	25*	-1	-2	3
C=CCN(Cc1cc(OC)ccc1OC)C(=O)c1cc2ccc(OC)cc2[nH]1	-2	2	0	-5	-1	0	.
COc1ccc(C(C(=O)NCc2ccc(F)cc2)N(Cc2cccnc2)C(=O)c2snc(C(N)=O)c2N)cc1 (centres undefined)	0	-1	-3	4	-1	2	.
N#Cc1ccc(N2CCc3ccccc3C2)c([N+](=O)[O-])c1	.	-5	-2	188*	0	-2	-5
CCOC(=O)c1ccc(NC(=S)N(CCCN2CCN(C)CC2)Cc2cccs2)cc1	-2	1	-1	-5	0	-4	.
COc1ccc(NC(=S)N(Cc2ccccn2)Cc2ccccc2Cl)cc1	.	3	3	17*	-1	0	2
OCCCCNCc1ccc(OCc2ccc(Cl)cc2)cc1	-4	0	-16	17*	-2	-1	-1
O=C(O)Cc1c[nH]c2ccc(O)cc12	-1	-3	4	18*	0	0	1
CCCn1c(-c2ccc(OC)cc2)nc2ccccc21	-5	-2	-3	2	-3	0	.
